Measured values published in ChEMBL document CHEMBL1130090, “Antitumor agents. 174. 2',3',4',5,6,7-Substituted 2-phenyl-1,8-naphthyridin-4-ones: their synthesis, cytotoxicity, and inhibition of tubulin polymerization” (J Med Chem, 1997).
pIC50: −log10 of the molar value.

Assays:
Format in all cases: functional
SK-MEL-5 = test: Concentration which reduced cell growth to 50 % of level against SK-MEL-5 melanoma cell line; conditions: Homo sapiens
Tumor Cell line = test: Cytotoxic effect in human tumor cell lines, tested by the National Cancer Institute; conditions: read-out: Average LogGI50 (converted)
U-251 = test: Concentration which reduced cell growth to 50 % of U251 cancer line; conditions: Homo sapiens
MDA-MB-435 = test: Concentration which reduced cell growth to 50 % of level against MDA-MB-435 breast cancer line; conditions: Homo sapiens
HCT-116 = test: Concentration which reduced cell growth to 50 % of level against HCT116 colon cancer cell line; conditions: Homo sapiens
Tubulin beta chain = Tubulin beta chain (Bos taurus, UniProt Q6B856); test: Inhibition of bovine tubulin polymerization
Chain of Tubulin beta chain (Q6B856 whole entry): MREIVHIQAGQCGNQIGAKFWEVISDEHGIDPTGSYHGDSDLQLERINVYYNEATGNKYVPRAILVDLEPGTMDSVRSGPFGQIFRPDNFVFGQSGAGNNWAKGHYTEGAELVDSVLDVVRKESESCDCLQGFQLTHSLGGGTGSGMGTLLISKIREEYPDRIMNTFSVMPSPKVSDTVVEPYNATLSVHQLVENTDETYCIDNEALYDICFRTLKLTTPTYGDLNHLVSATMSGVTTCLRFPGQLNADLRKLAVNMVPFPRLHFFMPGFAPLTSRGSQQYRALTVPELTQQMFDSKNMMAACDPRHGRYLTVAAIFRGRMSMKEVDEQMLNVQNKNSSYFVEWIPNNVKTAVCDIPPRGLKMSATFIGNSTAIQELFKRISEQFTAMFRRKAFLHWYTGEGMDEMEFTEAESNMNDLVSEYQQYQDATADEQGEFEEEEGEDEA

NCI-H460 = test: Concentration which reduced cell growth to 50 % of level against NCI-H460 non -small-cell lung cancer cell line; conditions: Homo sapiens
OVCAR-3 = test: Concentration which reduced cell growth to 50 % of level against OVCAR-3 ovarian cancer line; conditions: Homo sapiens
HL-60 = test: Concentration which reduced cell growth to 50 % of level against HL-60 (TB) leukemia cell line; conditions: Homo sapiens
MDA-N = test: Concentration which reduced cell growth to 50 % of level against MDA-N breast cancer line; conditions: Homo sapiens
PC-3 = test: Concentration which reduced cell growth to 50 % of level against PC-3 prostate cancer line; conditions: Homo sapiens
SF-295 = test: Concentration which reduced cell growth to 50 % of level against SF-295 CNS cancer line; conditions: Homo sapiens
786-0 = test: Concentration which reduced cell growth to 50 % of level against 786-0 renal cancer line; conditions: Homo sapiens
[1] = target: Tubulin alpha chain (Sus scrofa) (UniProt P02550); test: Inhibition of colchicine binding and evaluated only when polymerization IC50 <=1 uM
Chain of Tubulin alpha chain (Sus scrofa) (P02550 whole entry, looked up): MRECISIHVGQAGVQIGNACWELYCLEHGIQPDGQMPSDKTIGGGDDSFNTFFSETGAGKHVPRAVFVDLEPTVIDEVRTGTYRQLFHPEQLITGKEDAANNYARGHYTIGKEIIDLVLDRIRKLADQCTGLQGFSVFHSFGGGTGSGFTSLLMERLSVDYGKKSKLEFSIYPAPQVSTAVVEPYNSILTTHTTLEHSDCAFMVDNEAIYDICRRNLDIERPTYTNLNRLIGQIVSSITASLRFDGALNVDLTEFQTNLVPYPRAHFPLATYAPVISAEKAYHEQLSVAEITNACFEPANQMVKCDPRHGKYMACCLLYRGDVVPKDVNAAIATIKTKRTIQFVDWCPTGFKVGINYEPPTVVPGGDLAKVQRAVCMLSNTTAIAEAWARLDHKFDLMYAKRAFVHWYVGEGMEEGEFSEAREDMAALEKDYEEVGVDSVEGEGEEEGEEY
Method in brief: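 Electrophoretically homogeneous bovine brain tubulin (1.0 µM) incubated 20 min at 37 °C with 5.0 µM [3H]colchicine and 5.0 µM inhibitor in 1.0 M monosodium glutamate (pH 6.6), 1 mM MgCl2, 0.1 mM GTP, 5% (v/v) DMSO. Mixtures filtered through two stacked DEAE-cellulose filters and washed with water. Bound radioactivity counted by liquid scintillation.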

| Compound | GI50 (SK-MEL-5) | GI50 (Tumor Cell line) | GI50 (U-251) | GI50 (MDA-MB-435) | GI50 (HCT-116) | pIC50 (Tubulin beta chain) | GI50 (NCI-H460) | GI50 (OVCAR-3) | GI50 (HL-60) | GI50 (MDA-N) | GI50 (PC-3) | GI50 (SF-295) | GI50 (786-0) | inhibition [1] |
| --- | --- | --- | --- | --- | --- | --- | --- | --- | --- | --- | --- | --- | --- | --- |
| Cc1cnc2nc(-c3ccc(Cl)cc3)cc(O)c2c1 | 2.19 µM | 3.72 µM | 3.02 µM | 0.603 µM | 2.82 µM | 5.70 | 3.89 µM | 2.24 µM | 2.24 µM | 0.562 µM | 1.15 µM | 2.4 µM | 6.31 µM |  |
| COc1ccc(-c2cc(O)c3c(C)ccnc3n2)cc1 | 3.89 µM | 12.9 µM | 6.31 µM | 2.4 µM | 6.46 µM | 5.06 | 6.17 µM | 13.8 µM | 4.37 µM | 2.09 µM | 18.2 µM | 19.5 µM | 25.1 µM |  |
| COc1ccccc1-c1cc(O)c2c(C)cc(C)nc2n1 | 33.9 µM | 57.5 µM | > 100 µM | 32.4 µM | 74.1 µM | < 4.40 | 70.8 µM | 64.6 µM | 30.2 µM | 33.1 µM | 47.9 µM | 53.7 µM | > 100 µM |  |
| COc1ccc(-c2cc(O)c3ccc(C)nc3n2)cc1 | 47.9 µM | 91.2 µM | > 100 µM | 42.7 µM | > 100 µM | < 4.40 | > 100 µM | > 100 µM | > 100 µM | 55 µM | > 100 µM | 89.1 µM | > 100 µM |  |
| COc1ccccc1-c1cc(O)c2ccc(C)nc2n1 | 51.3 µM | 79.4 µM | > 100 µM | 21.9 µM | 38 µM | < 4.40 | 97.7 µM | > 100 µM | 74.1 µM | 20 µM | > 100 µM | > 100 µM | > 100 µM |  |
| COc1ccc(-c2cc(O)c3cccnc3n2)cc1 | 34.7 µM | 38 µM | 53.7 µM | 20 µM | 17.8 µM | < 4.40 | 26.3 µM | 30.2 µM | 12.9 µM | 20.9 µM | 31.6 µM | 64.6 µM | 56.2 µM |  |
| COc1cccc(-c2cc(=O)c3ccc(C)nc3[nH]2)c1 | 0.0339 µM | 0.0575 µM | 0.0537 µM | < 0.01 µM | 0.0468 µM |  | 0.0437 µM | 0.0224 µM | 0.0182 µM | 0.011 µM | 0.0331 µM | 0.0302 µM | 0.0537 µM | 29% |
| COc1cccc(-c2cc(O)c3cc(Br)cnc3n2)c1 |  |  |  |  |  | 5.82 |  |  |  |  |  |  |  |  |
| Cc1ccnc2nc(-c3ccc(Cl)cc3)cc(O)c12 | 3.47 µM | 5.13 µM | 4.57 µM | 0.759 µM | 3.72 µM | 5.32 | 3.72 µM | 3.16 µM | 1.78 µM | 1.32 µM | 2.88 µM | 5.37 µM | 3.98 µM |  |
| Oc1cc(-c2ccc(Cl)cc2)nc2ncccc12 | 28.8 µM | 38.9 µM | 39.8 µM | 5.89 µM | 32.4 µM | 4.66 | 38 µM | 23.4 µM | 16.6 µM | 8.32 µM | 47.9 µM | 40.7 µM | 33.9 µM |  |
| Cc1ccc(-c2cc(O)c3c(C)ccnc3n2)cc1 |  |  |  |  |  | 5.54 |  |  |  |  |  |  |  |  |
| Cc1ccc(-c2cc(O)c3cc(C)cnc3n2)cc1 |  |  |  |  |  | 5.62 |  |  |  |  |  |  |  |  |
| Cc1ccc2c(O)cc(-c3ccc(F)cc3)nc2n1 | 31.6 µM | 32.4 µM | 37.2 µM | 5.89 µM | 33.9 µM | < 4.40 | 33.9 µM | 32.4 µM | 14.8 µM | 11.7 µM | 20.9 µM | 37.2 µM | 41.7 µM |  |
| Oc1cc(-c2ccc(F)cc2)nc2ncc(Cl)cc12 | 6.61 µM | 21.9 µM | 29.5 µM | 2.57 µM | 17 µM | 4.80 | 30.2 µM | 17.4 µM | 3.89 µM | 2.95 µM | 21.9 µM | 21.4 µM | 32.4 µM |  |
| COc1cc([C@@H]2c3cc4c(cc3[C@H](O)[C@H]3COC(=O)[C@H]23)OCO4)cc(OC)c1OC [PODOFILOX] |  | 0.0288 µM |  |  |  |  |  |  |  |  |  |  |  | 76% |
| COc1cccc(-c2cc(O)c3ccccc3n2)c1 |  | 6.17 µM | 9.55 µM |  |  |  | 3.98 µM |  | 2.09 µM |  |  |  | 5.13 µM |  |
| COc1cc2c(c(OC)c1OC)-c1ccc(OC)c(=O)cc1[C@@H](NC(C)=O)CC2 [COLCHICINE] |  | 0.0575 µM |  |  |  |  |  |  |  |  |  |  |  |  |
| COc1ccccc1-c1cc(O)c2cccnc2n1 | 31.6 µM | 40.7 µM | 67.6 µM | 39.8 µM | 27.5 µM | < 4.40 | 38.9 µM | 47.9 µM | 38.9 µM | 20 µM | 29.5 µM | 23.4 µM | 36.3 µM |  |
| COc1ccc(/C=C\c2cc(OC)c(OC)c(OC)c2)cc1O [COMBRETASTATIN A4] |  | 0.00661 µM |  |  |  |  |  |  |  |  |  |  |  |  |
| Oc1cc(-c2ccc(F)cc2)nc2ncccc12 | 30.2 µM | 45.7 µM | 47.9 µM | 12 µM | 42.7 µM | < 4.40 | 34.7 µM | 45.7 µM | 12.9 µM | 14.1 µM | 45.7 µM | 50.1 µM | 44.7 µM |  |
| Cc1cc(C)c2c(O)cc(-c3ccc(F)cc3)nc2n1 | 26.3 µM | 40.7 µM | 95.5 µM | 18.6 µM | 50.1 µM | < 4.40 | 51.3 µM | 43.7 µM | 15.5 µM | 25.1 µM | 30.2 µM | 50.1 µM | 79.4 µM |  |
| Cc1cnc2nc(-c3ccc(F)cc3)cc(O)c2c1 | 21.9 µM | 26.3 µM | 25.1 µM | 2.63 µM | 24 µM | 4.70 | 33.9 µM | 22.4 µM | 2.4 µM | 3.02 µM | 25.7 µM | 29.5 µM | 32.4 µM |  |
| COc1cccc(-c2cc(O)c3ccc(C)nc3n2)c1 |  |  |  |  |  | 6.12 |  |  |  |  |  |  |  |  |
| Cc1ccc(-c2cc(O)c3ccc(C)nc3n2)cc1 |  |  |  |  |  | 5.31 |  |  |  |  |  |  |  |  |
| Cc1ccc2c(O)cc(-c3ccc(Cl)cc3)nc2n1 | 4.37 µM | 4.9 µM | 4.79 µM | 0.912 µM | 3.31 µM | 4.96 | 4.47 µM | 2.57 µM | 2.95 µM | 1 µM | 1.66 µM | 4.57 µM | 6.31 µM |  |
| COc1ccccc1-c1cc(O)c2cc(C)cnc2n1 | 20.4 µM | 31.6 µM | 27.5 µM | 3.02 µM | 42.7 µM | 4.74 | 32.4 µM | 19.5 µM | 9.55 µM | 4.47 µM | 26.9 µM | 30.9 µM | 41.7 µM |  |
| Cc1ccc(-c2cc(O)c3c(C)cc(C)nc3n2)cc1 |  |  |  |  |  | 5.01 |  |  |  |  |  |  |  |  |
